Converted amounts (≈) assume the structure as drawn. The source made the active and inactive calls. No cut-off for these calls is given here.
How the values were obtained:
[1] = tested on: Mycobacterium tuberculosis; assay: Antimycobacterial activity against Mycobacterium tuberculosis mc2 6230 assessed as inhibition of bacterial growth measured after 7 days by broth dilution method; assay type: functional; conditions: mc2 6230, 168 h, time 7 day
How it was run: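 Pantothenate auxotroph carrying empty pMV261. 2-fold serial dilutions, 37 °C, no agitation, 7 days. MIC99 is the lowest concentration with no turbidity change. DMSO vehicle control.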

[2] = tested on: Mycobacteroides abscessus; assay: Antimycobacterial activity against Mycobacterium abscessus CIP104536 rough variant assessed as inhibition of bacterial growth measured after 4 days by broth dilution method; assay type: functional; conditions: CIP104536, 96 h, time 4 day
How it was run: (§1)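 MIC99 by CLSI broth 2-fold serial dilution in CaMHB. Inoculum 5.10⁶ CFU/mL. Incubated at 30 °C and read by turbidity after 4 days. DMSO vehicle control, INH reference.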

[3] = tested on: Mycobacterium tuberculosis; assay: Inhibition of mycolic acid biosynthesis in Mycobacterium tuberculosis mc2 6230 assessed as decrease in alpha-mycolic acid incubated for 15 mins followed by 14C-labeled acetate addition measured after 7 hrs by TLC analysis; assay type: functional, organism-based; conditions: time 435.0 min
Mycobacterium marinum = assay: Antimycobacterial activity against Mycobacterium marinum M strain assessed as inhibition of bacterial growth measured after 6 days by broth dilution method; assay type: functional; conditions: 144 h, time 6 day
How it was run: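 MIC99 by 2-fold serial broth dilution in 7H9 with 10% OADC and 0.025% tyloxapol. Inoculum 5.10⁶ CFU/mL. Incubated without agitation at 30 °C, scored for no turbidity change after 6 days. DMSO vehicle control.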

[4] = tested on: Mycobacterium tuberculosis; assay: Inhibition of mycolic acid biosynthesis in Mycobacterium tuberculosis mc2 6230 assessed as decrease in keto-mycolic acid incubated for 15 mins followed by 14C-labeled acetate addition measured after 7 hrs by TLC analysis; assay type: functional, organism-based; conditions: time 435.0 min
[5] = tested on: Mycobacteroides abscessus; assay: Antimycobacterial activity against Mycobacterium abscessus CIP104536 smooth variant assessed as inhibition of bacterial growth measured after 4 days by broth dilution method; assay type: functional; conditions: CIP104536, 96 h, time 4 day; how it was run: as §1
[6] = tested on: Mycobacterium tuberculosis; assay: Inhibition of mycolic acid biosynthesis in Mycobacterium tuberculosis mc2 6230 assessed as decrease in methoxy-mycolic acid incubated for 15 mins followed by 14C-labeled acetate addition measured after 7 hrs by TLC analysis; assay type: functional, organism-based; conditions: time 435.0 min
[7] = tested on: Mycobacterium tuberculosis; assay: Antimycobacterial activity against Mycobacterium tuberculosis mc2 6230 assessed as reduction in log10 CFU at 1 time of MIC measured after 6 days by time-killing kinetics assay; assay type: functional, organism-based; conditions: time 6.0 day
How it was run: (§2)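 Exposed to 1x, 5x or 20x MIC at 37 °C for up to 6 days. Serial dilutions plated on 7H10/OADC/pantothenate and colonies counted after 3 weeks. Mean of four independent experiments in technical triplicate, with SD. DMSO negative control.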

[8] = Cytotoxicity against human THP-1 cells assessed as reduction in cell viability measured after 24 hrs by resazurin staining based analysis; assay type: toxicity
How it was run: (§3)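 THP-1 monocytes differentiated with 20 ng/mL PMA for 48 hrs at 1×10^5 cells/well. Compounds added by serial dilution from 100 µg/mL for 24 or 72 hrs at 37 °C and 5% CO₂. Resazurin 10% for 4 hrs, fluorescence at ex 540/em 590 nm. Mean of three independent experiments in triplicate. INH and RFB reference drugs.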

[9] = tested on: Mycobacterium tuberculosis; assay: Antimycobacterial activity against Mycobacterium tuberculosis mc2 6230 assessed as inhibition of bacterial growth at 1 ug/ml measured after 7 days by broth dilution method; assay type: functional, organism-based; conditions: dose 1.0 µg/ml, time 7.0 day
[10] = tested on: Mycobacterium tuberculosis; assay: Antimycobacterial activity against Mycobacterium tuberculosis mc2 6230 assessed as reduction in log10 CFU at 20 times of MIC measured after 6 days by time-killing kinetics assay; assay type: functional; conditions: time 6 day; how it was run: as §2
Vero = assay: Cytotoxicity against African green monkey Vero cells assessed as reduction in cell viability measured after 24 hrs by resazurin staining based analysis; assay type: toxicity; conditions: chlorocebus sabaeus
How it was run: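 Vero cells in RPMI 1640 with 10% FCS, 2×10^4 cells/well, adhered overnight at 37 °C and 5% CO₂. Compounds added at 100 to 0.78 µg/mL for 24 hrs. 10% resazurin added for 4 hrs, fluorescence read at ex 540/em 590 nm.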

[11] = tested on: Mycobacterium tuberculosis; assay: Antimycobacterial activity against Mycobacterium tuberculosis mc2 6230 assessed as reduction in log10 CFU at 5 times of MIC measured after 3 days by time-killing kinetics assay; assay type: functional; conditions: time 3 day; how it was run: as §2
[12] = Cytotoxicity against human THP-1 cells assessed as reduction in cell viability measured after 72 hrs by resazurin staining based analysis; assay type: toxicity; how it was run: as §3
[13] = tested on: Mycobacterium tuberculosis; assay: Antimycobacterial activity against Mycobacterium tuberculosis H37Rv assessed as inhibition of bacterial growth; assay type: functional
[14] = Selectivity index, […] Mycobacterium marinum M strain to CC50 for cytotoxicity against human THP-1 cells; assay type: toxicity, cell-based; conditions: read-out: Selectivity Index
[15] = Selectivity index, […] Mycobacterium abscessus CIP104536 smooth variant to CC50 for cytotoxicity against human THP-1 cells; assay type: toxicity, cell-based; conditions: read-out: Selectivity Index
[16] = Selectivity index, […] Mycobacterium abscessus CIP104536 rough variant to CC50 for cytotoxicity against human THP-1 cells; assay type: toxicity, cell-based; conditions: read-out: Selectivity Index
[17] = Selectivity index, […] Mycobacterium tuberculosis H37Rv to CC50 for cytotoxicity against human THP-1 cells; assay type: toxicity, cell-based; conditions: read-out: Selectivity Index

Structure (SMILES) | MIC [1] [µg/mL] | MIC [2] [µg/mL] | MIC (Mycobacterium marinum) [µg/mL] | MIC [5] [µg/mL] | further results
O=C(N/N=C/c1ccc(OCc2cn(CCCNc3ccnc4cc(Cl)ccc34)nn2)cc1)c1cccnc1 | > 200 |  |  |  | 
NNC(=O)c1ccncc1 [ISONIAZID] | 0.05 (≈ 0.365 µM) | > 200 | 25 (≈ 182 µM) | > 200 | inhibition [3]: Dose-Dependent Effect; inhibition [4]: Dose-Dependent Effect; inhibition [6]: Dose-Dependent Effect
O=C(N/N=C/c1ccccc1-n1cc(CN2CCN(c3ccnc4cc(Cl)ccc34)CC2)nn1)c1cnccn1 | > 200 |  |  |  | 
COc1cc(C=O)ccc1OCc1cn(CCCNc2ccnc3cc(Cl)ccc23)nn1 | > 200 |  |  |  | 
O=C(N/N=C/c1ccc(OCc2cn(-c3ccnc4cc(Cl)ccc34)nn2)cc1)c1cccnc1 | > 200 |  |  |  | 
Clc1ccc2c(N3CCNCC3)ccnc2c1 | 92 (≈ 371 µM) |  |  |  | 
COc1cc(/C=N/NC(=O)c2cnccn2)ccc1OCc1cn(CCCNc2ccnc3cc(Cl)ccc23)nn1 | > 200 |  |  |  | 
COc1cc(/C=N/NC(=O)c2cccnc2)ccc1OCc1cn(-c2ccnc3cc(Cl)ccc23)nn1 | > 200 |  |  |  | 
COc1cc(/C=N/NC(=O)c2ccncc2)ccc1OCc1cn(CCNc2ccnc3cc(Cl)ccc23)nn1 | 0.5 (≈ 0.898 µM) | > 200 | > 200 | > 200 | Activity [7]: Active; CC50 at 24 h [8]: > 100 µg/mL; Activity [9]: Active; Activity [10]: ~3 log10CFU/ml; Activity (Vero): Non-Toxic; Activity [11]: 2 log10CFU/ml; CC50 at 72 h [12]: 73 µg/mL (≈ 131 µM)
O=Cc1ccc(OCc2cn(CCCNc3ccnc4cc(Cl)ccc34)nn2)cc1 | 50 (≈ 119 µM) | > 200 | 200 (≈ 474 µM) | > 200 | 
O=C(N/N=C/c1ccc(OCc2cn(CCCNc3ccnc4cc(Cl)ccc34)nn2)cc1)c1cnccn1 | > 200 |  |  |  | 
O=C(N/N=C/c1ccc(OCc2cn(CCCNc3ccnc4cc(Cl)ccc34)nn2)cc1)c1ccncc1 | 0.5 (≈ 0.924 µM) | > 200 | 50 (≈ 92.4 µM) | > 200 | Activity [7]: Active; CC50 at 24 h [8]: > 100 µg/mL; Activity [9]: Active; Activity [10]: ~3 log10CFU/ml; Activity (Vero): Non-Toxic; Activity [11]: 2 log10CFU/ml; CC50 at 72 h [12]: 67 µg/mL (≈ 124 µM)
O=C(N/N=C/c1ccccc1)c1ccncc1 [N'-BENZYLIDENE ISONICOTINOHYDRAZIDE] |  |  |  |  | MIC [13]: 0.05 µg/mL (≈ 0.222 µM)
O=Cc1ccc(OCc2cn(CCNc3ccnc4cc(Cl)ccc34)nn2)cc1 | > 200 |  |  |  | 
O=C(N/N=C/c1ccccc1-n1cc(CN2CCN(c3ccnc4cc(Cl)ccc34)CC2)nn1)c1cccnc1 | > 200 |  |  |  | 
O=C(N/N=C/c1ccc(OCc2cn(-c3ccnc4cc(Cl)ccc34)nn2)cc1)c1ccncc1 | 0.25 (≈ 0.517 µM) | > 200 | > 200 | > 200 | selectivity ratio [14]: > 200; Activity [7]: Active; CC50 at 24 h [8]: > 100 µg/mL; Activity [9]: Active; selectivity ratio [15]: > 200; Activity [10]: ~3 log10CFU/ml; Activity (Vero): Non-Toxic; Activity [11]: 2 log10CFU/ml; selectivity ratio [16]: > 200; selectivity ratio [17]: > 200; CC50 at 72 h [12]: > 100 µg/mL

Reference: ChEMBL document CHEMBL5346861, “Designing quinoline-isoniazid hybrids as potent anti-tubercular agents inhibiting mycolic acid biosynthesis” (Eur J Med Chem, 2022)
